Assay results reported in ChEMBL document CHEMBL1649171, “Metabolism of an alkyl polyamine analog by a polyamine oxidase from the microsporidian Encephalitozoon cuniculi” (Antimicrob Agents Chemother, 2009).
pKi: −log10 of the molar value. Where “and” joins values, the source holds several entries; their conditions need not be identical. Equal entries are not always repeated.

Columns and labels:
[1] = system: Encephalitozoon cuniculi; test: Activity of Encephalitozoon cuniculi polyamine oxidase assessed as hydrogen peroxide release per mg protein by spectrophotometry relative to 1 mM N'-acetylspermine
Procedure, shortened: (§1)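 Crude enzyme came from mature E. cuniculi spores collected from culture overlay. Spores were washed in PBS pH 6.8, given 1% SDS for 5 min, glass-bead disrupted to >80% breakage, and clarified at 2,200 × g. The 1 ml assay at 37°C held 0.1 M glycine pH 7.0, 10 U horseradish peroxidase, 5 mM ABTS and 22–220 μg protein. Substrate started the reaction. A420 was followed 15 or 30 min; initial linear rate minus no-substrate control.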

[2] = system: Encephalitozoon cuniculi; test: Activity of Encephalitozoon cuniculi polyamine oxidase assessed as hydrogen peroxide release per mg protein by spectrophotometry
Procedure, shortened: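 Enzyme was a clarified glass-bead homogenate of SDS-washed mature spores (>80% breakage). Reactions at 37°C held 0.1 M glycine, pH 7.0, 10 U HRP, 5 mM ABTS and 22–220 μg protein, and were started with substrate (1 mM N1-acetylspermine or another, e.g. 0.1 mM). Peroxide was followed as ABTS oxidation at 420 nm (ε 3.6 × 10⁴ M⁻¹ cm⁻¹) for 15 or 30 min. Values are the initial linear rate minus a no-substrate control.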

[3] = system: Encephalitozoon cuniculi; test: Activity of Encephalitozoon cuniculi polyamine oxidase assessed as hydrogen peroxide release per mg protein by spectrophotometry relative to 0.1 mM N'-acetylspermine; procedure, shortened: as §1
[4] = system: Encephalitozoon cuniculi; test: Activity of Encephalitozoon cuniculi polyamine oxidase assessed as hydrogen peroxide release by spectrophotometry; procedure, shortened: as §1
[5] = system: Encephalitozoon cuniculi; test: Activity of Encephalitozoon cuniculi polyamine oxidase assessed as hydrogen peroxide release by spectrophotometry in presence of 1,15-bis{N-[O-phenyl)benzylamino}-4,12-diazapentadecane
Procedure, shortened: (§2)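 Crude spore extract (SDS-washed spores, glass-bead disrupted, clarified at 2,200 × g) in 0.1 M glycine, pH 7.0, with horseradish peroxidase and ABTS. Runs used N1-acetylspermine at 100–2,000 μM, alone or with the analog fixed at 5, 50 or 100 μM; the analog alone was run at 1–25 μM. Reactions were started with 67 μg extract, and A420 was read for 15 min. Kinetic constants came from Hanes-Woolf plots ([S]/V vs [S]).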

[6] = Inhibition of Encephalitozoon cuniculi polyamine oxidase assessed as hydrogen peroxide release using N'-acetylspermine substrate by spectrophotometry; procedure, shortened: as §2

SMILES | fold change (FC) [1] | Activity [2] | fold change (FC) [3] | Km [4] [µM] | Vmax [4] [µM/min] | Km [5] [µM] | Vmax [5] [µM/min] | pKi [6]
c1ccc(CNCCCNCCCCCCCNCCCNCc2ccccc2)cc1 | 0.89 | 1370 nmol/min and 690 nmol/min | 0.98 |  |  |  |  | 
CC(=O)NCCCNCCCCNCCCN |  |  |  | 30 | 10 | 15 | 17.5 | 
c1ccc(-c2ccccc2CNCCCNCCCCCCCNCCCNCc2ccccc2-c2ccccc2)cc1 | 0.31 |  | 0.8 | 2 | 7.6 |  |  | 4.40
